PKA-R1A act – activators of PKA-R1A holoenzyme, primary screen, biochemical, fluorescence polarization, Cy5-IP20, bovine R1A, mouse PKAc; activation, % at 11.4 µM; PKA-R1A dissociation; scaled: DMSO 0%, 113 µM cGMP 100%; hit rate 0.083% among 340,000;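 active means percent activation above the mean of all tested compounds plus 3 SD, cut at about 19% in these data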;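 further: higher means more PKAc released from R1A so a rise in polarization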
PKA-R2B activ – activators of PKA-R2B holoenzyme, primary screen, biochemical, fluorescence polarization, Cy5-IP20, human. cAMP-dependent protein kinase catalytic subunit beta (Homo sapiens) + cAMP-dependent …. PKA-R2B holoenzyme dissociation; R2B truncated from residue 108, S112A mutant; 0% DMSO only, 100% 113 µM cGMP. activation, % at 11.4 µM. hit rate 0.079% among 340,000. AID 504700, 2011;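 active means activation above a cutoff set at the mean over all compounds plus 3 SD, cut at about 18% in these data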;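 further: higher means more holoenzyme dissociation and a rise in polarization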
NTR1 agonist – agonists of human NTR1, primary screen, imaging, U2OS cells, beta-arrestin-GFP, high content; NTR1-U2OS beta-arrestin-GFP spot imaging, agonist mode; activation, % at 20 µM; hit rate 0.17% among 330,000; AID 493036, 2011;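 active means activation at or above 40% of the spot to cytoplasm intensity ratio, with at least 20 cells analyzed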;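 further: 0% = DMSO without peptide and 100% = 100 nM NTR1 peptide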
Target sequence (P30989 whole entry, looked up): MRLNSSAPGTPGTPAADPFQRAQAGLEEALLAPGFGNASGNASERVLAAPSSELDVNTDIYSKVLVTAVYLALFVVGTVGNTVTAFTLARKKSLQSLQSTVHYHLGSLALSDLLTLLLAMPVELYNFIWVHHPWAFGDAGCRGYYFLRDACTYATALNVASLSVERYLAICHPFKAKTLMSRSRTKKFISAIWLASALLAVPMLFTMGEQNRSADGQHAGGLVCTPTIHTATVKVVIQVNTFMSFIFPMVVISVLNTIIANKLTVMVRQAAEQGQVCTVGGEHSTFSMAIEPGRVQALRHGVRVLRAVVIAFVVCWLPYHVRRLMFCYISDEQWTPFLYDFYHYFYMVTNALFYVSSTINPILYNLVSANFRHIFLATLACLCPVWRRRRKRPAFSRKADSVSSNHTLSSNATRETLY
CAL PDZ FP-1 – CAL PDZ peptide-binding inhibitors, primary screen, biochemical, fluorescence polarization, Cer-tagged CAL PDZ, HTS; purified CAL PDZ, TMR-peptide fluorescence polarization, 1 h; hit rate 0.02% among 330,000; inhibition, % at 20 µM;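 active means highest replicate inhibition of at least 40%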;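 further: plate controls were DMSO neutral control wells for no effect and unlabeled competitor peptide control wells for full effect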
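Material: tagged CAL PDZ protein CerCALP, purified; buffer or medium: sodium phosphate/NaCl buffer pH 7.4 with TCEP, IgG, Thesit; also added: fluorescent TMR peptide probe; schedule: 1 h incubation at room temperature before polarization reading; technique: fluorescence polarization from S- and P-plane intensities, G-factor corrected; control set: unlabelled peptide and DMSO controls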
CAL PDZ FP-2 – untagged CAL PDZ binding inhibitors, primary screen, biochemical, fluorescence polarization, HTS; Golgi-associated PDZ and coiled-coil motif-containing protein (Homo sapiens), Q9HD26; purified CAL PDZ, TMR-peptide fluorescence polarization, 1 h; inhibition, % at 24.9 µM; hit rate 0.92% among 300,000; AID 602252, 2012;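 active means mean inhibition of at least 30% with at least half of replicates also reaching 30%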;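 further: 0% = DMSO neutral control and 100% = excess unlabeled competitor peptide PRC23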
dFosB act-1 – activators of delta FosB homodimer, primary screen, biochemical, fluorescence polarization, TAMRA-CDK5 oligo, single point; purified delta FosB; percent of positive-control signal above neutral wells; activation, % at 25 µM; hit rate 0.99% among 340,000;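 active means mean activation above about 17%, with every replicate also reaching it, limit read from the data, passing the limit was not always enough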
dFosB act-2 – activators of mouse delta FosB DNA binding, confirmation, biochemical, fluorescence polarization, TAMRA-CDK5 oligo, cherry-picked samples; activation, % at 24.9 µM; 2,400 tested, under 10 active; purified delta FosB; normalised: neutral wells 0, positive control 100; shares compounds with dFosB act-1;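 active means highest replicate activation at or above 34% and every replicate reaching that threshold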;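 further: higher polarization means more probe DNA bound by delta FosB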
* marks the source's active call; other numbers are inactive results; / = no result shown. An excerpt weighted towards active compounds, which were near 2% of everything screened.

SMILES	PKA-R1A act	PKA-R2B activ	NTR1 agonist	CAL PDZ FP-1	CAL PDZ FP-2	dFosB act-1	dFosB act-2
O=C(CN1C(=O)S/C(=C\c2ccccc2)C1=O)NNC(=O)c1ccccc1O	4	2	2	0	-2	48*	4
COc1ccc2nc(N(CCN(C)C)C(=O)/C=C/c3cccs3)sc2c1	-4	-4	10	-5	-5	42*	-8
CCN(CC)CCN(C(=O)c1cc2ccccc2cc1OC)c1nc2ccc(OC)cc2s1	3	4	-1	-3	-4	-5	/
C/C(=N\NC(=O)c1c(Cl)c(C)nn1C)c1cccc(NC(=O)COc2ccccc2)c1	2	0	0	-1	-1	29*	-2
CCC(CO)Oc1cc(NC(=O)Cc2ccccc2)c2ncn(C(C)C)c2c1 (centres undefined)	-4	-4	2	0	0	0	/
O=C(NCc1nc(-c2ccc(C(F)(F)F)cc2)no1)Nc1ccc(OC(F)(F)F)cc1	/	/	32	0	/	24*	3
Cc1ccc(NC(=O)CSCc2cc(=O)n3ccsc3n2)c(C)c1	1	-6	0	0	2	6	/
CC(C)Oc1ccc(CNC(=O)Cn2c(=O)c3cccn3c3cccnc32)cc1	8	-1	0	-1	10	30*	8
COc1ccc([N+](=O)[O-])cc1NC(=O)COC(=O)c1ccc(O)cc1	-4	-4	1	-1	4	53*	6
O=C1NC(=O)/C(=C\c2ccc(OCc3cccc([N+](=O)[O-])c3)cc2)N1	-7	0	3	-1	2	31*	8
CN(C)S(=O)(=O)c1ccc2oc(SCC(=O)c3c(N)n(C4CC4)c(=O)[nH]c3=O)nc2c1	-13	-8	5	0	-1	20*	5
CC1(C)CC(=O)C=C(c2cccc(O)c2)C1	11	11	3	0	-1	2	/
CCc1ccc(N(C(=O)c2snc(C(N)=O)c2N)C(C(=O)NCC2CCCO2)c2ccco2)cc1 (centres undefined)	0	7	0	-3	-2	-25	/
CC(=O)Nc1cccc(NC(=O)CSc2nn3c(=O)c(C)nnc3s2)c1	-4	1	-1	-1	/	2	/
COc1ccccc1C(=O)NC(=O)COC(=O)c1ccc([N+](=O)[O-])cc1Cl	0	1	3	-3	8	4	/
CC(=O)c1sc(NC(=O)c2oc3ccc(F)cc3c2C)nc1C	4	1	0	0	-3	59*	-8
COc1ccc(CCN2C(=S)N(C)C(=O)C2CC(=O)Nc2ccc(F)cc2)cc1 (centres undefined)	/	/	2	/	/	/	/
Cc1ccsc1C(=O)NNC(=O)Nc1ccc(Cl)c(Cl)c1	6	-1	-1	-2	4	25*	0
CCn1c(SCC(=O)Nc2ccc(C(C)=O)cc2)nc2c([nH]c3ccccc32)c1=O	-8	-11	4	-1	-2	33*	3
CNC(=O)/C(C#N)=C/c1ccc(-c2ccc(Cl)cc2)o1	-4	4	11	/	2	50*	5
CCOc1ccc(CNC(=O)C2CCN(c3nnc(C)c4c(C)n(-c5ccc(C)cc5)nc34)CC2)cc1	-16	0	11	-3	0	78*	-11

Screens deposited in PubChem by several laboratories.
